According to ChEMBL document CHEMBL2380295, “Structure-activity studies on the side chain of a simplified analog of aplysiatoxin (aplog-1) with anti-proliferative activity” (Bioorg Med Chem, 2013):

Legend:
[1] = Cytotoxicity against human Raji cells assessed as cell viability at 10^-6 M; type: cell-based; settings: read-out: Activity
[2] = Cytotoxicity against human Raji cells assessed as cell viability at 10^-7 M; type: cell-based; settings: read-out: Activity
Human gammaherpesvirus 4 [3] = assay: Induction of EBV-early antigen expressed in human Raji cells at 10^-6 M after 48 hrs by immunofluorescence assay relative to control; type: organism-based; settings: human gammaherpesvirus 4, raji, 1 µM
Summary of the method: (§1)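 Raji B-lymphoblastoid cells (5 × 10^5/mL) in RPMI 1640 with 10% FBS, with 4 mM sodium n-butyrate as synergist and test compound at 10^-7 or 10^-6 M (final DMSO 0.4%). Incubated 48 h at 37 °C under 5% CO2. Smears were stained by indirect immunofluorescence using NPC patient serum and FITC anti-human IgG. At least 500 cells counted; % EA-positive recorded; n = 3, SEM.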

Human gammaherpesvirus 4 [4] = assay: Induction of EBV-early antigen expressed in human Raji cells at 10^-7 M after 48 hrs by immunofluorescence assay relative to control; type: organism-based; settings: human gammaherpesvirus 4, raji, 0.1 µM; summary of the method: as §1
PC-3 = assay: Growth inhibition of human PC3 cells after 48 hrs by sulforhodamine B assay; type: functional; settings: PC-3, 48 h
Summary of the method: (§2)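 Yamori 39-line human cancer panel, NCI method with modifications. Cells plated in RPMI 1640 plus 5% FBS, attached overnight, then exposed 48 h to compound at 10^-8, 10^-7, 10^-6, 10^-5 and 10^-4 M. Sulforhodamine B staining read at 525 nm; % growth = 100[(T−T0)/(C−T0)] from duplicate-point averages, with T0 the time-zero absorbance. GI50 is the concentration giving 50.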

DU-145 = assay: Growth inhibition of human DU145 cells after 48 hrs by sulforhodamine B assay; type: functional; settings: DU-145, 48 h; summary of the method: as §2
MKN-74 = assay: Growth inhibition of human MKN74 cells after 48 hrs by sulforhodamine B assay; type: functional; settings: MKN-74, 48 h; summary of the method: as §2
MKN-28 = assay: Growth inhibition of human MKN28 cells after 48 hrs by sulforhodamine B assay; type: functional; settings: MKN-28, 48 h; summary of the method: as §2
MKN-45 = assay: Growth inhibition of human MKN45 cells after 48 hrs by sulforhodamine B assay; type: functional; settings: MKN-45, 48 h; summary of the method: as §2
MKN-7 = assay: Growth inhibition of human MKN7 cells after 48 hrs by sulforhodamine B assay; type: functional; settings: MKN-7, 48 h; summary of the method: as §2
St-4 = assay: Growth inhibition of human St-4 cells after 48 hrs by sulforhodamine B assay; type: functional; settings: St-4, 48 h; summary of the method: as §2
[5] = Growth inhibition of human MKN1 cells after 48 hrs by sulforhodamine B assay; type: functional; settings: MKN-1, 48 h; summary of the method: as §2
[6] = Growth inhibition of human RXF631L cells after 48 hrs by sulforhodamine B assay; type: functional; settings: RXF 631, 48 h; summary of the method: as §2
ACHN = assay: Growth inhibition of human ACHN cells after 48 hrs by sulforhodamine B assay; type: functional; summary of the method: as §2
OVCAR-8 = assay: Growth inhibition of human OVCAR8 cells after 48 hrs by sulforhodamine B assay; type: functional; settings: OVCAR-8, 48 h; summary of the method: as §2
SK-OV-3 = assay: Growth inhibition of human SKOV3 cells after 48 hrs by sulforhodamine B assay; type: functional; settings: SK-OV-3, 48 h; summary of the method: as §2
OVCAR-5 = assay: Growth inhibition of human OVCAR5 cells after 48 hrs by sulforhodamine B assay; type: functional; settings: OVCAR-5, 48 h; summary of the method: as §2
OVCAR-3 = assay: Growth inhibition of human OVCAR3 cells after 48 hrs by sulforhodamine B assay; type: functional; settings: OVCAR-3, 48 h; summary of the method: as §2
OVCAR-4 = assay: Growth inhibition of human OVCAR4 cells after 48 hrs by sulforhodamine B assay; type: functional; settings: OVCAR-4, 48 h; summary of the method: as §2
DMS-114 = assay: Growth inhibition of human DMS114 cells after 48 hrs by sulforhodamine B assay; type: functional; settings: DMS-114, 48 h; summary of the method: as §2
LOX IMVI = assay: Growth inhibition of human LOXIMVI cells after 48 hrs by sulforhodamine B assay; type: functional; summary of the method: as §2
A549 = assay: Growth inhibition of human A549 cells after 48 hrs by sulforhodamine B assay; type: functional; settings: A549, 48 h; summary of the method: as §2
DMS-273 = assay: Growth inhibition of human DMS273 cells after 48 hrs by sulforhodamine B assay; type: functional; settings: DMS-273, 48 h; summary of the method: as §2
NCI-H460 = assay: Growth inhibition of human NCI-H460 cells after 48 hrs by sulforhodamine B assay; type: functional; settings: NCI-H460, 48 h; summary of the method: as §2
NCI-H226 = assay: Growth inhibition of human NCI-H226 cells after 48 hrs by sulforhodamine B assay; type: functional; settings: NCI-H226, 48 h; summary of the method: as §2
NCI-H522 = assay: Growth inhibition of human NCI-H522 cells after 48 hrs by sulforhodamine B assay; type: functional; settings: NCI-H522, 48 h; summary of the method: as §2
HCT-116 = assay: Growth inhibition of human HCT116 cells after 48 hrs by sulforhodamine B assay; type: functional; settings: HCT-116, 48 h; summary of the method: as §2
NCI-H23 = assay: Growth inhibition of human NCI-H23 cells after 48 hrs by sulforhodamine B assay; type: functional; settings: NCI-H23, 48 h; summary of the method: as §2
HCT-15 = assay: Growth inhibition of human HCT15 cells after 48 hrs by sulforhodamine B assay; type: functional; settings: HCT-15, 48 h; summary of the method: as §2
KM12 = assay: Growth inhibition of human KM12 cells after 48 hrs by sulforhodamine B assay; type: functional; settings: KM12, 48 h; summary of the method: as §2
HT-29 = assay: Growth inhibition of human HT-29 cells after 48 hrs by sulforhodamine B assay; type: functional; settings: HT-29, 48 h; summary of the method: as §2
SNB-78 = assay: Growth inhibition of human SNB78 cells after 48 hrs by sulforhodamine B assay; type: functional; settings: SNB-78, 48 h; summary of the method: as §2
[7] = Growth inhibition of human HCC2998 cells after 48 hrs by sulforhodamine B assay; type: functional; settings: HCC 2998, 48 h; summary of the method: as §2
SF-539 = assay: Growth inhibition of human SF539 cells after 48 hrs by sulforhodamine B assay; type: functional; settings: SF-539, 48 h; summary of the method: as §2
SNB-75 = assay: Growth inhibition of human SNB75 cells after 48 hrs by sulforhodamine B assay; type: functional; settings: SNB-75, 48 h; summary of the method: as §2
SF-295 = assay: Growth inhibition of human SF295 cells after 48 hrs by sulforhodamine B assay; type: functional; settings: SF-295, 48 h; summary of the method: as §2
U-251 = assay: Growth inhibition of human U251 cells after 48 hrs by sulforhodamine B assay; type: functional; settings: U-251, 48 h; summary of the method: as §2
SF-268 = assay: Growth inhibition of human SF268 cells after 48 hrs by sulforhodamine B assay; type: functional; settings: SF-268, 48 h; summary of the method: as §2
MCF7 = assay: Growth inhibition of human MCF7 cells after 48 hrs by sulforhodamine B assay; type: functional; settings: MCF7, 48 h; summary of the method: as §2
MDA-MB-231 = assay: Growth inhibition of human MDA-MB-231 cells after 48 hrs by sulforhodamine B assay; type: functional; settings: MDA-MB-231, 48 h; summary of the method: as §2
[8] = Growth inhibition of human BSY1 cells after 48 hrs by sulforhodamine B assay; type: functional; settings: BSY-1, 48 h; summary of the method: as §2
[9] = Growth inhibition of human HBC5 cells after 48 hrs by sulforhodamine B assay; type: functional; settings: HBC5, 48 h; summary of the method: as §2
[10] = Growth inhibition of human HBC4 cells after 48 hrs by sulforhodamine B assay; type: functional; settings: HBC4, 48 h; summary of the method: as §2
[11] = Octanol-water partition coefficient, log P of the compound by HPLC analysis; type: physicochemical
Summary of the method: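 log P was estimated from HPLC retention, with column dead time measured using unretained formamide.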

[12] = target: T1, Protein kinase C delta type (Homo sapiens, UniProt Q05655); assay: Inhibition of [3H]PDBu binding to PKCdelta-C1A domain peptide (unknown origin)
T1 sequence (Q05655 whole entry, the tested form may be a part): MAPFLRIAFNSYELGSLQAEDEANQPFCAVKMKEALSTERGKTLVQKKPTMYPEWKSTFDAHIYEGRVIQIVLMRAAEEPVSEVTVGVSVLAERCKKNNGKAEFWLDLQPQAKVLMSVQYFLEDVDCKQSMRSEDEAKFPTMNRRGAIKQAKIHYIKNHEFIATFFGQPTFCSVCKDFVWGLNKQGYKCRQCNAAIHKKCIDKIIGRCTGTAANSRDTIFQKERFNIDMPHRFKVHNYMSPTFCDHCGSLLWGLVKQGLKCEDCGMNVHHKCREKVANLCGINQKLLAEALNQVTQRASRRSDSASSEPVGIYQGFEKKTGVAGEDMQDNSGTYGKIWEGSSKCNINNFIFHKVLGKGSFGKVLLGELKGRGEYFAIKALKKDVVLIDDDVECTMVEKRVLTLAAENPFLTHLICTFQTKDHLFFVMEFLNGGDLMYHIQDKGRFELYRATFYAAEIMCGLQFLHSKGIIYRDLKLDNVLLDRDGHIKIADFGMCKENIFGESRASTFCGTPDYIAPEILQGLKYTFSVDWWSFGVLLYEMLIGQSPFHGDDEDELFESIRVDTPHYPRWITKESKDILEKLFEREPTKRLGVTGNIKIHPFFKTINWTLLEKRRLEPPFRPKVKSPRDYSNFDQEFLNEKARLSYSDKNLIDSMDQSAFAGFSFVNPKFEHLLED
Summary of the method: (§3)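 Competitive [3H]PDBu binding used 14 or 40 nM PKCδ C1 peptide and 20 nM [3H]PDBu (19.6 Ci/mmol), in 50 mM Tris-maleate (pH 7.4 at 4 °C) with 50 µg/mL phosphatidylserine, 3 mg/mL bovine γ-globulin and varied inhibitor concentrations. IC50 was taken as 50% inhibition of specific binding. Ki was derived by the Sharkey–Blumberg method.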

[13] = target: T1, Protein kinase C delta type; assay: Inhibition of [3H]PDBu binding to PKCdelta-C1B domain peptide (unknown origin); summary of the method: as §3

CC1(C)CC[C@@H]2CC(=O)O[C@@H](CO)CC(=O)O[C@@H]3C[C@@H](CCCCc4cc(O)c(Br)cc4Br)O[C@@]1(C3)O2
viability at 1 µM [1]: 40% | viability at 0.1 µM [2]: 40% | Activity (Human gammaherpesvirus 4 [3]): 2.1% | Activity (Human gammaherpesvirus 4 [4]): 2% | GI50 (PC-3): 3.89 µM | GI50 (DU-145): 11.2 µM | GI50 (MKN-74): 11 µM | GI50 (MKN-28): 8.32 µM | GI50 (MKN-45): 3.72 µM | GI50 (MKN-7): 6.46 µM | GI50 (St-4): 1290 nM | GI50 [5]: 10.2 µM | GI50 [6]: 14.5 µM | GI50 (ACHN): 5.75 µM | GI50 (OVCAR-8): 15.8 µM | GI50 (SK-OV-3): 15.8 µM | GI50 (OVCAR-5): 10 µM | GI50 (OVCAR-3): 6.17 µM | GI50 (OVCAR-4): 15.5 µM | GI50 (DMS-114): 13.5 µM | GI50 (LOX IMVI): 2.82 µM | GI50 (A549): 4.9 µM | GI50 (DMS-273): 10.7 µM | GI50 (NCI-H460): 1230 nM | GI50 (NCI-H226): 15.1 µM | GI50 (NCI-H522): 13.8 µM | GI50 (HCT-116): 10.7 µM | GI50 (NCI-H23): 6.61 µM | GI50 (HCT-15): 13.8 µM | GI50 (KM12): 4.79 µM | GI50 (HT-29): 15.5 µM | GI50 (SNB-78): 12.9 µM | GI50 [7]: 0.891 µM | GI50 (SF-539): 10 µM | GI50 (SNB-75): 5.89 µM | GI50 (SF-295): 6.61 µM | GI50 (U-251): 11.7 µM | GI50 (SF-268): 12.6 µM | GI50 (MCF7): 12.3 µM | GI50 (MDA-MB-231): 2.95 µM | GI50 [8]: 4.57 µM | GI50 [9]: 14.1 µM | GI50 [10]: 224 nM | logP [11]: 5 | Ki [12]: 93 nM | Ki [13]: 4.1 nM

CC1(C)CC[C@@H]2CC(=O)O[C@@H](CO)CC(=O)O[C@@H]3C[C@@H](CCCCc4c(Br)cc(Br)c(O)c4Br)O[C@@]1(C3)O2
viability at 1 µM [1]: 40% | viability at 0.1 µM [2]: 40% | Activity (Human gammaherpesvirus 4 [3]): 1.9% | Activity (Human gammaherpesvirus 4 [4]): 1.9% | GI50 (PC-3): 13.2 µM | GI50 (DU-145): 17 µM | GI50 (MKN-74): 21.9 µM | GI50 (MKN-28): 18.2 µM | GI50 (MKN-45): 11.5 µM | GI50 (MKN-7): 20.9 µM | GI50 (St-4): 3090 nM | GI50 [5]: 14.8 µM | GI50 [6]: 21.9 µM | GI50 (ACHN): 16.2 µM | GI50 (OVCAR-8): 17.4 µM | GI50 (SK-OV-3): 32.4 µM | GI50 (OVCAR-5): 18.6 µM | GI50 (OVCAR-3): 15.5 µM | GI50 (OVCAR-4): 20.9 µM | GI50 (DMS-114): 25.7 µM | GI50 (LOX IMVI): 11.7 µM | GI50 (A549): 12.6 µM | GI50 (DMS-273): 18.2 µM | GI50 (NCI-H460): 3240 nM | GI50 (NCI-H226): 16.2 µM | GI50 (NCI-H522): 20.4 µM | GI50 (HCT-116): 17.8 µM | GI50 (NCI-H23): 14.1 µM | GI50 (HCT-15): 18.2 µM | GI50 (KM12): 16.6 µM | GI50 (HT-29): 16.6 µM | GI50 (SNB-78): 47.9 µM | GI50 [7]: 7.59 µM | GI50 (SF-539): 13.5 µM | GI50 (SNB-75): 26.3 µM | GI50 (SF-295): 13.2 µM | GI50 (U-251): 16.2 µM | GI50 (SF-268): 20.9 µM | GI50 (MCF7): 19.5 µM | GI50 (MDA-MB-231): 12 µM | GI50 [8]: 21.4 µM | GI50 [9]: 22.9 µM | GI50 [10]: 871 nM | logP [11]: 5.5 | Ki [12]: 79 nM | Ki [13]: 6.9 nM
